Laboratory results: ChEMBL document CHEMBL1123181 (J Med Chem, 1986)

Assays:
[1] = molecular target: T1, Angiotensin-converting enzyme (Oryctolagus cuniculus, UniProt P12822); test: Inhibition of the activity of rabbit lung Angiotensin I converting enzyme
T1 sequence (P12822 whole entry): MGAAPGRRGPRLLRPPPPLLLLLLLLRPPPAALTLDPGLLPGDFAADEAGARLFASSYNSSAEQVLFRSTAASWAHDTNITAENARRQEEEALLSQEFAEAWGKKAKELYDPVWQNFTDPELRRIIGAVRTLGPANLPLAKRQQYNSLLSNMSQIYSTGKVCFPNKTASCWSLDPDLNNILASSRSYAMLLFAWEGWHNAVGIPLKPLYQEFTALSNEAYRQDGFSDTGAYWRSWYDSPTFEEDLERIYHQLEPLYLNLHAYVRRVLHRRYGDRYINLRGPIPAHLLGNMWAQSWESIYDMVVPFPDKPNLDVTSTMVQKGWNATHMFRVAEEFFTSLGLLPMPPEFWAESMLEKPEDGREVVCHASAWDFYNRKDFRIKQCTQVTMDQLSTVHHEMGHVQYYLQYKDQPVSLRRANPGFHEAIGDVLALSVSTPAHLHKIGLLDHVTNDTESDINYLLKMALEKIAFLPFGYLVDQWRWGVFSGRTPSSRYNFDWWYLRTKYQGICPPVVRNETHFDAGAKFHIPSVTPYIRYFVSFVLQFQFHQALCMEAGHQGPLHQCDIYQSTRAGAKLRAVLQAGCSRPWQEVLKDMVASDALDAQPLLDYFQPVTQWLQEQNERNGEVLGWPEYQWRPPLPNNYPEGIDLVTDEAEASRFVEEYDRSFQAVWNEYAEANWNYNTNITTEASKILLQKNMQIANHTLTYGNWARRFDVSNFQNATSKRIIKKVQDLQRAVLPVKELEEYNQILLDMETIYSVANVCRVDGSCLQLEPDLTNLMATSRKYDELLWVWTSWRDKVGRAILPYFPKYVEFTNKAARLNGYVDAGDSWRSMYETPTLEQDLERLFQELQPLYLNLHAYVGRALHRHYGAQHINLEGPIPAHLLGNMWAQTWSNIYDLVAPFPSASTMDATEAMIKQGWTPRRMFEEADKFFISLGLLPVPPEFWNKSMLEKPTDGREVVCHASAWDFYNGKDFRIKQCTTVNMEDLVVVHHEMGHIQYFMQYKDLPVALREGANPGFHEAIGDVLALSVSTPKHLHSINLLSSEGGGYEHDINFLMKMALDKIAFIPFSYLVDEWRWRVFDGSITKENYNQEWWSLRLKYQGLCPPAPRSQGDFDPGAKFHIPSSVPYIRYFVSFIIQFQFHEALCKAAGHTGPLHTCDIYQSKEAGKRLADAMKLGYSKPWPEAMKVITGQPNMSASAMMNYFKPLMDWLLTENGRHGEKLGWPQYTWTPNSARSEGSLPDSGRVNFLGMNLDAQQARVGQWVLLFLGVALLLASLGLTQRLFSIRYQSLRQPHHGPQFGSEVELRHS
Outline: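 Rabbit lung acetone-powder ACE, crude and dialyzed. Enzyme was added to substrate ± inhibitor and the reaction stopped with HCl after 10 min. Hippuric acid was extracted into AcOEt and read at 228 nm.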

[2] = molecular target: T1, Angiotensin-converting enzyme; test: In vitro inhibition of Angiotensin I converting enzyme activity in rabbit lung; type: tissue-based; conditions: read-out: I50
[3] = molecular target: T1, Angiotensin-converting enzyme; test: In vitro inhibition of Angiotensin I converting enzyme activity at pH 8.5 in rabbit lung; type: tissue-based; conditions: read-out: I50
[4] = molecular target: Angiotensin-converting enzyme (Rattus norvegicus) (UniProt P47820); test: The time to 50% recovery of the angiotensin I response was measured after po administration at 1.5 mg/kg
Sequence of Angiotensin-converting enzyme (Rattus norvegicus) (P47820 whole entry, looked up): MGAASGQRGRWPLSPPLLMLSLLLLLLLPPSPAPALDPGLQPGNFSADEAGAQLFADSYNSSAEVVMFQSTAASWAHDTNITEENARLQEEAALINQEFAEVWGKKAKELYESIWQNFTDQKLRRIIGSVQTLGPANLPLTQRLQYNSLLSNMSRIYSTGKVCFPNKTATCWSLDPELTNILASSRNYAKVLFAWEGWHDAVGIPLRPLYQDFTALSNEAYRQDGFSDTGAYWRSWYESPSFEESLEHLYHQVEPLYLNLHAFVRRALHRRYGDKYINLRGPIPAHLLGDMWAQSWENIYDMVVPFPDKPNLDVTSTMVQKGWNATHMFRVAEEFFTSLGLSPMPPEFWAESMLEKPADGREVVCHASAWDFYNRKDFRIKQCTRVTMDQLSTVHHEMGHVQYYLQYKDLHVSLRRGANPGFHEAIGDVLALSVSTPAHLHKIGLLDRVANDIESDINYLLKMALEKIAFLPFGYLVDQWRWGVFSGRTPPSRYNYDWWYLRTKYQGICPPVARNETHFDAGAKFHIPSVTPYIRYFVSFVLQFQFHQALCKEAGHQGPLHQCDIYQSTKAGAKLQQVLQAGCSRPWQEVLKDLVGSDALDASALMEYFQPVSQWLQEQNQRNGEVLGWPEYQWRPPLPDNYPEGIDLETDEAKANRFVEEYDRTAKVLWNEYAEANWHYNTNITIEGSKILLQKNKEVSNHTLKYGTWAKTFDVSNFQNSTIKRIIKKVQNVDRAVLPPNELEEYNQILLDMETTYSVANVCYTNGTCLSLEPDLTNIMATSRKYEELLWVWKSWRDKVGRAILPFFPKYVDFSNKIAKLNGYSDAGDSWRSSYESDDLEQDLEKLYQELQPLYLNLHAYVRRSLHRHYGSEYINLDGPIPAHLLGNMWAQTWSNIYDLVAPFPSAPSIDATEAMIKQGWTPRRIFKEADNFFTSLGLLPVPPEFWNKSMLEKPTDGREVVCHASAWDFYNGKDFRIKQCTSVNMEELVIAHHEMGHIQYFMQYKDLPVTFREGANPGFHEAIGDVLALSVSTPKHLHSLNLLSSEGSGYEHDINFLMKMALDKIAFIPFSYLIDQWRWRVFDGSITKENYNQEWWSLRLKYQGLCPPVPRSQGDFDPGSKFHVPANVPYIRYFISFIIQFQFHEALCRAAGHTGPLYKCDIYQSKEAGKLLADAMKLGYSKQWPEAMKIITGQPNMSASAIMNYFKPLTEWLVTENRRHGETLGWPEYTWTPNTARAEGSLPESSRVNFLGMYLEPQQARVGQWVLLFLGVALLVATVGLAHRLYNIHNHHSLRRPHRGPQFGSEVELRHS

[5] = molecular target: Angiotensin-converting enzyme (Rattus norvegicus) (UniProt P47820); test: Percentage inactivation of the angiotensin I induced vasopressor response in normotensive conscious rats after po administration at dose 1.5 mg/kg; 17-24; conditions: at 1.5 mg/kg
[6] = molecular target: Angiotensin-converting enzyme (Rattus norvegicus) (UniProt P47820); test: Percentage inactivation of the angiotensin I induced vasopressor response in normotensive conscious rats after po administration at dose 1.5 mg/kg; 20-34
[7] = molecular target: Angiotensin-converting enzyme (Rattus norvegicus) (UniProt P47820); test: The time to 50% recovery of the angiotensin I response was measured after po administration at 1.5 mg/kg; 20-50
[8] = molecular target: Angiotensin-converting enzyme (Rattus norvegicus) (UniProt P47820); test: Percentage inactivation of the angiotensin I induced vasopressor response in normotensive conscious rats after po administration at dose 1.5 mg/kg; 14-21
[9] = molecular target: Angiotensin-converting enzyme (Rattus norvegicus) (UniProt P47820); test: The time to 50% recovery of the angiotensin I response was measured after po administration at 1.5 mg/kg; 30-50
[10] = molecular target: Angiotensin-converting enzyme (Rattus norvegicus) (UniProt P47820); test: The time to 50% recovery of the angiotensin I response was measured after po administration at 0.15 mg/kg; 10-30
[11] = molecular target: Angiotensin-converting enzyme (Rattus norvegicus) (UniProt P47820); test: Percentage inactivation of the angiotensin I induced vasopressor response in normotensive conscious rats after po administration at dose 1.50 mg/kg; 73-79
[12] = molecular target: Angiotensin-converting enzyme (Rattus norvegicus) (UniProt P47820); test: Percentage inactivation of the angiotensin I induced vasopressor response in normotensive conscious rats after po administration at dose 0.15 mg/kg; 24-49
[13] = molecular target: Angiotensin-converting enzyme (Rattus norvegicus) (UniProt P47820); test: The time to 50% recovery of the angiotensin I response was measured after po administration at 0.15 mg/kg; 60-140
[14] = molecular target: Angiotensin-converting enzyme (Rattus norvegicus) (UniProt P47820); test: Percentage inactivation of the angiotensin I induced vasopressor response in normotensive conscious rats after po administration at dose 0.15 mg/kg; 85-96
[15] = molecular target: Angiotensin-converting enzyme (Rattus norvegicus) (UniProt P47820); test: The time to 50% recovery of the angiotensin I response was measured after po administration at 1.5 mg/kg; 10-60
[16] = molecular target: Angiotensin-converting enzyme (Rattus norvegicus) (UniProt P47820); test: Percentage inactivation of the angiotensin I induced vasopressor response in normotensive conscious rats after po administration at dose 1.5 mg/kg; 14-16
[17] = molecular target: Angiotensin-converting enzyme (Rattus norvegicus) (UniProt P47820); test: The time to 50% recovery of the angiotensin I response was measured after po administration at 0.3 mg/kg
[18] = molecular target: Angiotensin-converting enzyme (Rattus norvegicus) (UniProt P47820); test: Percentage inactivation of the angiotensin I induced vasopressor response in normotensive conscious rats after po administration at dose 0.3 mg/kg; 15-17; conditions: at 0.3 mg/kg
[19] = molecular target: Angiotensin-converting enzyme (Rattus norvegicus) (UniProt P47820); test: Percentage inactivation of the angiotensin I induced vasopressor response in normotensive conscious rats after po administration at dose 1.5 mg/kg; 3-5
Rattus norvegicus [20] = test: Time taken by the compound to change arterial pressure outside the control area at a dose of 30mg/kg, po; type: functional, Artery
Rattus norvegicus [21] = test: Maximum percent change in mean arterial pressure by the compound over control after po administration at 30 mg/kg dosage; type: functional, Artery
Outline: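 Spontaneously hypertensive rats kept on a sodium-deficient diet received the agent orally. Value = maximum % change in mean arterial pressure over control. Duration = time outside a control area, defined as the means ±2 SD of arterial pressure and heart rate readings from 45 control rats.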

[22] = molecular target: Angiotensin-converting enzyme (Rattus norvegicus) (UniProt P47820); test: Percentage inactivation of the angiotensin I induced vasopressor response in normotensive conscious rats after po administration at dose 0.058 mg/kg; 65-70
[23] = molecular target: Angiotensin-converting enzyme (Rattus norvegicus) (UniProt P47820); test: The time to 50% recovery of the angiotensin I response was measured after po administration at 0.30 mg/kg
[24] = molecular target: Angiotensin-converting enzyme (Rattus norvegicus) (UniProt P47820); test: Percentage inactivation of the angiotensin I induced vasopressor response in normotensive conscious rats after po administration at dose 0.08 mg/kg; 80-85
[25] = molecular target: Angiotensin-converting enzyme (Rattus norvegicus) (UniProt P47820); test: The time to 50% recovery of the angiotensin I response was measured after po administration at 1.5 mg/kg; 0-30
[26] = molecular target: Angiotensin-converting enzyme (Rattus norvegicus) (UniProt P47820); test: Percentage inactivation of the angiotensin I induced vasopressor response in normotensive conscious rats after po administration at dose 1.5 mg/kg; 0-29
[27] = molecular target: Angiotensin-converting enzyme (Rattus norvegicus) (UniProt P47820); test: The time to 50% recovery of the angiotensin I response was measured after po administration at 1.5 mg/kg; 20-80
[28] = molecular target: Angiotensin-converting enzyme (Rattus norvegicus) (UniProt P47820); test: Percentage inactivation of the angiotensin I induced vasopressor response in normotensive conscious rats after po administration at dose 1.5 mg/kg; 43-64
[29] = molecular target: Angiotensin-converting enzyme (Rattus norvegicus) (UniProt P47820); test: The time to 50% recovery of the angiotensin I response was measured after po administration at 0.15 mg/kg; 30-100
[30] = molecular target: Angiotensin-converting enzyme (Rattus norvegicus) (UniProt P47820); test: Percentage inactivation of the angiotensin I induced vasopressor response in normotensive conscious rats after po administration at dose 0.15 mg/kg; 64-100

Row | Compound | IC50 [1] [nM] | IC50 [2] [nM] | IC50 [3] [nM] | further results
1 | CC(=O)SC(C)C(=O)N(CC(=O)O)C1CCCC1 (stereo not given) | 510 | – | – | –
2 | C[C@H]1CSC(=O)[C@@H]2Cc3ccccc3CN2C1=O | – | 800 | – | –
3 | CC1CSC(=O)[C@@H]2Cc3ccccc3CN2C1=O (stereo not given in full) | – | 18 | 45 | –
4 | CC1SC(=O)[C@@H]2CCCN2C1=O (stereo not given in full) | – | 33000 | – | Duration [4]: 10 min; inhibition [5]: 17%
5 | CC(S)C(=O)N1CSC[C@H]1C(=O)O (stereo in doubt; 37b(R,R)) | 10000 | – | – | –
6 | CC1SC(=O)C(C)(C)N(C2CCCC2)C1=O (stereo not given) | – | 90000 | – | Duration [4]: 20 min; inhibition [6]: 20%
7 | CC1SC(=O)C2N(C1=O)C(C)(C)SC2(C)C (stereo not given) | – | > 100000 | 21000 | Duration [7]: 20 min; inhibition [8]: 14%
8 | CC(S)C(=O)N1C(C(=O)O)C(C)(C)SC1(C)C (stereo not given) | 21000 | – | – | –
9 | CC(=O)SC(C)C(=O)N1Cc2ccccc2CC1(C)C(=O)O (stereo not given) | > 100000 | – | – | –
10 | CC1SC(=O)CN(C2CCCC2)C1=O (stereo not given) | – | 150 | 57 | Duration [9]: 30 min; Duration [10]: 10 min; inhibition [11]: 73%; inhibition [12]: 24%
11 | CC(=O)SC(C)C(=O)N(CC(=O)O)c1ccc(C)cc1 (stereo not given) | 180 | – | – | –
12 | CC1CSC(=O)CN(C2CC3CCC2C3)C1=O (stereo not given) | – | 12 | 25 | Duration [13]: 60 min; inhibition [14]: 85%
13 | C[C@@H]1SC(=O)[C@@]2(C)Cc3ccccc3CN2C1=O | – | > 100000 | > 100000 | Duration [15]: 10 min; inhibition [16]: 14%
14 | CC(S)C(=O)N(C1CCCC1)C(C)C(=O)O (stereo not given) | 6800 | – | – | –
15 | C[C@H]1CSC(=O)[C@@H]2Cc3ccccc3CN2C1=O (mixture of isomers) | – | – | – | Duration [17]: 10 min; inhibition [18]: 15%
16 | CC(=O)S[C@H](C)C(=O)N1CSC[C@H]1C(=O)O | 37000 | – | – | –

Row | Compound | IC50 [1] [nM] | IC50 [2] [nM] | IC50 [3] [nM] | further results
17 | CC(S)C(=O)N1CSC[C@H]1C(=O)O (stereo in doubt; 37b(S,R)) | 140 | – | – | –
18 | CC1SC(=O)CNC1=O (stereo not given) | – | 1900 | 1900 | –
19 | CC(=O)S[C@@H](C)C(=O)N1CSC[C@H]1C(=O)O | 1700 | – | – | –
20 | CC1SC(=O)C(C)N(C2CCCC2)C1=O (stereo not given) | – | 27000 | 6800 | inhibition [19]: 3%
21 | CC(S)C(=O)N(CC(=O)O)C1CCCC1 (stereo not given) | 57 | – | – | –
22 | CC(=O)SC(C)C(=O)N(C1CCCC1)C(C)(C)C(=O)O (stereo not given) | 95000 | – | – | –
23 | Cc1ccc(N(CC(=O)O)C(=O)C(C)S)cc1 (stereo not given) | 26 | – | – | –
24 | C[C@H](CSC(=O)C(C)(C)C)C(=O)N(CC(=O)O)C1CCCC1 [PIVOPRIL] | – | – | 17 | Duration (Rattus norvegicus [20]): >24 h; MAP (Rattus norvegicus [21]): -30%; Duration [17]: 60 min; inhibition [22]: 50%
25 | CC(=O)SC(C)C(=O)N1C(C(=O)O)C(C)(C)SC1(C)C (stereo not given) | > 100000 | – | – | –
26 | CCOC(=O)[C@H](CCc1ccccc1)N[C@@H](C)C(=O)N1CCC[C@H]1C(=O)O | – | – | – | Duration (Rattus norvegicus [20]): >24 h; MAP (Rattus norvegicus [21]): -38%; Duration [23]: 210 min; inhibition [24]: 50%
27 | CC1CSC(=O)C2N(C1=O)C(C)(C)SC2(C)C (stereo not given) | – | 50000 | 15000 | Duration [25]: 0 min; inhibition [26]: 0%
28 | CC(=O)SC(C)C(=O)N(C1CCCC1)C(C)C(=O)O (stereo not given) | 6800 | – | – | –
29 | CC1CSC(=O)[C@@H]2CSCN2C1=O (stereo not given in full) | – | 47 | 58 | Duration [27]: 20 min; inhibition [28]: 43%
30 | C[C@H](CS)C(=O)N1CCC[C@H]1C(=O)O [CAPTOPRIL] | – | – | – | MAP (Rattus norvegicus [21]): -30%
31 | C[C@@H]1CSC(=O)[C@@H]2CCCN2C1=O | – | 26 | 17 | Duration [29]: 30 min; inhibition [30]: 64%
